Legend:
[1] = target: Delta-type opioid receptor (Mus musculus) (UniProt P32300); assay: Maximal inhibition of compound was measured on Mouse vas deferens(MVD) preparation; assay type: functional
Method in brief: (§1)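 Agonist activity at 1 μM on electrically stimulated guinea pig ileum and mouse vas deferens preparations. Maximal inhibition or stimulation was recorded, averaged over three determinations.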

[2] = target: Kappa-type opioid receptor (Cavia porcellus) (UniProt P41144); assay: (§2) Binding affinity of compound was measured against Opioid receptor kappa 1 on electrically stimulated guinea pig ileal longitudinal muscle myenteric plexus (GPI) at 100 nM preparation using U-50,488H as agonist
Sequence of Kappa-type opioid receptor (Cavia porcellus) (P41144 whole entry): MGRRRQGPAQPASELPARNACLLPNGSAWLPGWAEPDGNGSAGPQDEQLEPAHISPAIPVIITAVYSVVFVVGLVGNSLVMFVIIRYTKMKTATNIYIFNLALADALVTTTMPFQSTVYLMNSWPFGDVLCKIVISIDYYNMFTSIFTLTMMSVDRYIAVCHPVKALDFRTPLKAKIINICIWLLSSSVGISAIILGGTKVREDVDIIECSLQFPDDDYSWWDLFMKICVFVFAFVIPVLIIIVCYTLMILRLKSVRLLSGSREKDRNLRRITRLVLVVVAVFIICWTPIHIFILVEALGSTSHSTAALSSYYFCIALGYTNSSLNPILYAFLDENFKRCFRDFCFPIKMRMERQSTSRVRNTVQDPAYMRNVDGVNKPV
Method in brief: (§3)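 Electrically stimulated guinea pig ileal longitudinal muscle was used for μ agonists (M, DAMGO) and κ agonists (EK, U50488H). Mouse vas deferens was used for δ agonists (DADLE, DPDPE). Antagonist at 100 nM unless specified, preincubated 15 min. Agonist concentration-response curves were run without and then with antagonist in the same tissue, giving IC50s. Ke = [antagonist]/(IC50 ratio − 1).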

[3] = target: Mu-type opioid receptor (Cavia porcellus) (UniProt P97266); assay: Binding affinity of compound was measured against Opioid receptor mu 1 on electrically stimulated guinea pig ileal longitudinal muscle myenteric plexus (GPI)at 100 nM preparation using M as agonist; method in brief: as §3
Sequence of Mu-type opioid receptor (Cavia porcellus) (P97266 whole entry): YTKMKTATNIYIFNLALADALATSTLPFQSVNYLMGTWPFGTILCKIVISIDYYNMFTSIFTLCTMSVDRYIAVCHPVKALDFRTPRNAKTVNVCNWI

[4] = target: Kappa-type opioid receptor (Cavia porcellus) (UniProt P41144); assay: Binding affinity of compound was measured against Opioid receptor kappa 1 on electrically stimulated guinea pig ileal longitudinal muscle myenteric plexus (GPI) at 100 nM preparation using EK as agonist; method in brief: as §3
[5] = target: Delta-type opioid receptor (Mus musculus) (UniProt P32300); assay: Binding affinity of compound was measured against Opioid receptor delta 1 in mouse vas deferens (MVD) smooth muscle preparation at 100 nM using DADLE as standard agonist; method in brief: as §3
[6] = target: Mu-type opioid receptor (Cavia porcellus) (UniProt P97266); assay: (§4) Binding affinity of compound was measured against Opioid receptor mu 1 on electrically stimulated guinea pig ileal longitudinal muscle myenteric plexus (GPI)at 100 nM preparation using DAMGO as agonist; method in brief: as §3
[7] = target: T1, Mu-type opioid receptor (Cavia porcellus, UniProt P97266); assay: as §4; method in brief: as §3
T1 sequence (P97266 whole entry): as above

[8] = target: T2, Kappa-type opioid receptor (Cavia porcellus, UniProt P41144); assay: as §2; method in brief: as §3
T2 sequence (P41144 whole entry): as the sequence (P41144 whole entry) above

[9] = target: Mu-type opioid receptor (Cavia porcellus) (UniProt P97266); assay: Maximal inhibition of compound was measured on guinea pig ileal longitudinal muscle (GPI) preparation at 1 uM concentration; assay type: functional, tissue-based; details: Muscle tissue; method in brief: as §1
[10] = target: Mu-type opioid receptor (Homo sapiens) (UniProt P35372); assay: Compound was tested for antagonist activity against mu opioid receptor on electrically stimulated guinea pig ileal longitudinal muscle myenteric plexus (GPI) at 100 nM using DAMGO as agonist ligand.; assay type: functional; method in brief: as §3
Sequence of Mu-type opioid receptor (Homo sapiens) (P35372 whole entry): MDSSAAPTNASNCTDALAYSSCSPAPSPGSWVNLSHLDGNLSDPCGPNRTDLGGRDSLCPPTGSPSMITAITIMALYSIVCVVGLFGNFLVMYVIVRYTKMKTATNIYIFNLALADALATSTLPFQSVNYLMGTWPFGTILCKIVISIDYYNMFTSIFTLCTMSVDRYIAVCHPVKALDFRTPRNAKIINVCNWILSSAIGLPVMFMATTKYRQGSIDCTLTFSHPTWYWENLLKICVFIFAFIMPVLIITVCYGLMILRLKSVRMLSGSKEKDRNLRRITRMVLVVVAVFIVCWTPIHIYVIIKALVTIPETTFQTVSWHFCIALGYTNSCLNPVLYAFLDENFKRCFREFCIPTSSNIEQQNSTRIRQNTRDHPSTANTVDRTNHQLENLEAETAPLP

[11] = system: Mus musculus; assay: Compound was tested for antagonism of the antinociceptive effect of M opioid agonist, sc in mice in an acetic acid writhing assay in a treated group(icv with 100 nmol of 2.HCl in 5 microL of saline); assay type: functional
Method in brief: (§5)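 Mouse acetic acid writhing assay. Antagonist was given icv at 100 nmol in 5 μL saline, timed so its 60-min peak effect fell at the centre of the observation period. Agonists (M, EK, U50488H) were given sc at four dose levels to control and treated mice. ED50 ratio = treated ED50 / control ED50.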

[12] = target: Kappa-type opioid receptor (Homo sapiens) (UniProt P41145); assay: Compound was tested for antagonist activity against kappa opioid receptor on electrically stimulated guinea pig ileal longitudinal muscle myenteric plexus (GPI) at 100 nM using U-50,488H as agonist ligand.; assay type: functional; method in brief: as §3
Sequence of Kappa-type opioid receptor (Homo sapiens) (P41145 whole entry): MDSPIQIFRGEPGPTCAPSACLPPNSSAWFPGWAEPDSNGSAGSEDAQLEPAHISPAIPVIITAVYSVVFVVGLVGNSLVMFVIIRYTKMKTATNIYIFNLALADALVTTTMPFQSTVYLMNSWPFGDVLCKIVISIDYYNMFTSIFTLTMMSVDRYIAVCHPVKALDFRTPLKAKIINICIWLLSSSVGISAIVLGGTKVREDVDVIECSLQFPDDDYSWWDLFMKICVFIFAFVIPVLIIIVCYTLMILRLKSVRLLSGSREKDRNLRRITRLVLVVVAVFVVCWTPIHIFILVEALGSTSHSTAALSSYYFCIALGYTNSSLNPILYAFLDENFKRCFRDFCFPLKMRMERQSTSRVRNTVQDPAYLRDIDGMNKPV

[13] = system: Kappa-type opioid receptor; assay: Compound was tested for antagonist activity against kappa opioid receptor on electrically stimulated guinea pig ileal longitudinal muscle myenteric plexus (GPI) at 100 nM using EK as agonist ligand.; assay type: functional; method in brief: as §3
[14] = Compound was tested for antagonist activity against Opioid receptor delta 1 in mouse vas deferens (MVD) smooth muscle preparation at 100 nM using DADLE as agonist; assay type: functional; method in brief: as §3
[15] = target: Delta-type opioid receptor (Mus musculus) (UniProt P32300); assay: Binding affinity of compound was measured against Opioid receptor delta 1 in mouse vas deferens (MVD) smooth muscle preparation at 100 nM using DPDPE as standard agonist; method in brief: as §3
[16] = system: Mus musculus; assay: Compound was tested for antagonism of the antinociceptive effect of U-50, 488H opioid agonist, sc in mice in an acetic acid writhing assay in a treated group(icv with 100 nmol of 2.HCl in 5 microL of saline); assay type: functional; method in brief: as §5
[17] = system: Mus musculus; assay: Compound was tested for antagonism of the antinociceptive effect of EK opioid agonist, sc in mice in an acetic acid writhing assay in a control group; assay type: functional; method in brief: as §5
[18] = system: Mus musculus; assay: Compound was tested for antagonism of the antinociceptive effect of M opioid agonist, sc in mice in an acetic acid writhing assay in a control group; assay type: functional; method in brief: as §5
[19] = target: Mu-type opioid receptor (Homo sapiens) (UniProt P35372); assay: Compound was tested for antagonist activity against mu opioid receptor on electrically stimulated guinea pig ileal longitudinal muscle myenteric plexus (GPI) at 100 nM using M as agonist ligand. IC50; assay type: functional; method in brief: as §3
[20] = system: Mus musculus; assay: compound was tested for antagonism of the antinociceptive effect of EK opioid agonist, sc in mice in an acetic acid writhing assay in a treated group(icv with 100 nmol of 2.HCl in 5 microL of saline); assay type: functional; method in brief: as §5
[21] = system: Mus musculus; assay: Compound was tested for antagonism of the antinociceptive effect of U-50, 488H opioid agonist, sc in mice in an acetic acid writhing assay in a control group; assay type: functional; method in brief: as §5
[22] = target: T2, Kappa-type opioid receptor; assay: Binding affinity against Opioid receptor kappa 1 was measured in the guinea pig brain membranes using [3H]EK in the presence of 1 uM unlabeled DAMGO as radioligand; assay type: cell membranes, Membrane
Method in brief: (§6)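 Guinea pig brain membranes, using a modified version of a published method. μ sites were labelled with [³H]DAMGO. κ sites were labelled with [³H]EK plus 1 μM unlabeled DAMGO. δ sites were labelled with [³H]DADLE plus 1 μM unlabeled DAMGO. Ki values were derived by displacement.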

[23] = target: T1, Mu-type opioid receptor; assay: Binding affinity against Opioid receptor mu 1 was measured in the guinea pig brain membranes using [3H]DAMGO as radioligand; assay type: cell membranes, Membrane; method in brief: as §6
[24] = target: Opioid receptors; mu & kappa (Homo sapiens) (UniProt P41145+P35372); assay: Ki ratio measured as the ke values of mu receptor/kappa receptor from guinea pig brain membranes.
Sequence of Opioid receptors; mu & kappa (Homo sapiens) (P35372 whole entry, looked up): as the sequence (P35372 whole entry) above
Sequence of Opioid receptors; mu & kappa (Homo sapiens) (P41145 whole entry, looked up): as the sequence (P41145 whole entry) above

[25] = target: Mu-type opioid receptor (Homo sapiens) (UniProt P35372); assay: Compound was tested for antagonist activity against mu opioid receptor on electrically stimulated guinea pig ileal longitudinal muscle myenteric plexus (GPI) at 100 nM using M as agonist ligand.; assay type: functional; method in brief: as §3

Sequence of Delta-type opioid receptor (Mus musculus) (P32300 whole entry): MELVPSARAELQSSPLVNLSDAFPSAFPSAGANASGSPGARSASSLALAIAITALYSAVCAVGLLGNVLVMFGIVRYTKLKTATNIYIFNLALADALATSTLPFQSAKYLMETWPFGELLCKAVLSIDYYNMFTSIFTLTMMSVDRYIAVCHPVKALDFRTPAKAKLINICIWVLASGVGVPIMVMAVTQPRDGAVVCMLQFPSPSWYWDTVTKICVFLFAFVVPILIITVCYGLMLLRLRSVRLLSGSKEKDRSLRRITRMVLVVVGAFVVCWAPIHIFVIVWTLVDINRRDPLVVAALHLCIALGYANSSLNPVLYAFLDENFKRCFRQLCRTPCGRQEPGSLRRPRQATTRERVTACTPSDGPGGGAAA

Compound	Activity [1]	Ke [2] [nM]	Ke [3] [nM]	Ke [4] [nM]	Ke [5] [nM]	Ke [6] [nM]	Ki [7] [nM]	Ki [8] [nM]	Activity [9]	Ratio [13]	Ratio [14]	Ratio [19]	Ki [22] [nM]	Ki [23] [nM]	Ratio [24]	other results
Oc1ccc2c3c1O[C@H]1c4[nH]c5c(c4C[C@@]4(O)[C@@H](C2)N(CC2CC2)CC[C@]314)C[C@@]1(O)[C@H]2Cc3ccc(O)c4c3[C@@]1(CCN2CC1CC1)[C@H]5O4 [NORBINALTORPHIMINE]	16	0.21	14	0.55	10.6	22	47	0.26	14							
Oc1ccc2c3c1O[C@H]1c4sc5c(c4C[C@@]4(O)[C@@H](C2)N(CC2CC2)CC[C@]314)C[C@@]1(O)[C@H]2Cc3ccc(O)c4c3[C@@]1(CCN2CC1CC1)[C@H]5O4	-26	3.1	41	2.6	33	> 103	189	1.4	-17	39	4	3.5				Ratio [10]: 1.9; ED50 [11]: 5.4 mg/kg; Ratio [12]: 33; Ke [15]: > 556 nM; ED50 [16]: 11.2 mg/kg; ED50 [17]: 0.038 mg/kg; ED50 [18]: 0.91 mg/kg; ED50 [20]: 0.13 mg/kg; ED50 [21]: 1.5 mg/kg
Oc1ccc2c3c1O[C@H]1C4=C(C[C@@]5(O)[C@@H](C2)N(CC2CC2)CC[C@]315)C(c1ccccc1)C1=C(O4)[C@@H]2Oc3c(O)ccc4c3[C@@]23CCN(CC2CC2)[C@H](C4)[C@]3(O)C1	9		39	2.6	36				-24	39	3.8		10	29	11	Ratio [25]: 3.6
O=C1C(=Cc2ccccc2)C[C@@]2(O)[C@H]3Cc4ccc(O)c5c4[C@@]2(CCN3CC2CC2)[C@H]1O5	-35		8.3	100	2.9				-8	2	35	13.1				
Cn1c2c(c3c1[C@@H]1Oc4c(O)ccc5c4[C@@]14CCN(CC1CC1)[C@H](C5)[C@]4(O)C3)C[C@@]1(O)[C@H]3Cc4ccc(O)c5c4[C@@]1(CCN3CC1CC1)[C@H]2O5 [BINALTORPHIMINE]													0.41	18	44	
Oc1ccc2c3c1O[C@H]1C(SSC4=CC[C@@]5(O)[C@H]6Cc7ccc(O)c8c7[C@@]5(CCN6CC5CC5)[C@H]4O8)=CC[C@@]4(O)[C@@H](C2)N(CC2CC2)CC[C@]314	15		2.2	3.5	13.2				40	9.7	8.6	14.6				

Reference: ChEMBL document CHEMBL1125657 (J Med Chem, 1991)
